For assay [1], the target named is Mitogen-activated protein kinase 9 (Homo sapiens) (UniProt P45984). The assay can be described thus: Inhibition of JNK2 at 1 uM. Put shortly:
(§1)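 Single-concentration screen on the Ambit KINOMEscan platform, run against a panel of 250–400 kinases. Per-kinase inhibition was also summarized as S(90), the fraction of kinases inhibited by more than 90%.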

Assay [2] addresses Serine/threonine-protein kinase MARK2 (Homo sapiens) (UniProt Q7KZI7). Nature of the assay: Inhibition of MARK2 at 1 uM. Put shortly: (§2)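 Kinase-panel screen using KINOMEscan technology, with 250–400 kinases per panel. Each compound was tested at a single concentration, and inhibition of each kinase was recorded. Selectivity was summarised as S(90), the fraction of kinases inhibited by more than 90%.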

In assay [3] the target is Mitogen-activated protein kinase kinase kinase 10 (Homo sapiens) (UniProt Q02779). The assay can be described thus: Inhibition of MLK2 at 1 uM. Put shortly: as §2
For assay [4], the target named is T1, 3-phosphoinositide-dependent protein kinase 1 (Homo sapiens) (UniProt O15530).
T1 sequence (whole entry): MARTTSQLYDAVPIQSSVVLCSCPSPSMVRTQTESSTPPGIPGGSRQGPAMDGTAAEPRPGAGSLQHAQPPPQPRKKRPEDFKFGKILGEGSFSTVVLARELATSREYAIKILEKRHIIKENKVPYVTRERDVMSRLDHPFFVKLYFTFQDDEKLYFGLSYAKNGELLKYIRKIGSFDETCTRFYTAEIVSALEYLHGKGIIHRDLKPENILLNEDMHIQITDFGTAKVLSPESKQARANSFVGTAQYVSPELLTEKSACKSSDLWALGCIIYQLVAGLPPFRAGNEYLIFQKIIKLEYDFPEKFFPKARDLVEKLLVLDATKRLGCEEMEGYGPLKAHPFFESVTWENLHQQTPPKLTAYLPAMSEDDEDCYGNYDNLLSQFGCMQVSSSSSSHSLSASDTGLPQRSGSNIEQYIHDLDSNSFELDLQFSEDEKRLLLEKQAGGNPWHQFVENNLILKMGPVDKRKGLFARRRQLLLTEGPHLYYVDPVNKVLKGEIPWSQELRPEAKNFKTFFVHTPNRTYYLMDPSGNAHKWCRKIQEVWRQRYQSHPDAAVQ
Nature of the assay: Inhibition of PDPK1 at 1 uM.

Assay [5] relates to Phosphatidylinositol 4,5-bisphosphate 3-kinase catalytic subunit alpha isoform (Homo sapiens), P42336 [Q546K]. Nature of the assay: Inhibition of PIK3CA Q546K mutant at 1 uM.
Assay [6] has as its target Phosphatidylinositol 4-kinase beta (Homo sapiens) (UniProt Q9UBF8). Nature of the assay: Inhibition of PIK4CB at 1 uM.
For assay [7], the target named is Protein kinase C eta type (Homo sapiens) (UniProt P24723). Nature of the assay: Inhibition of PRKCH at 1 uM.
Assay [8] concerns the target Protein kinase C theta type (Homo sapiens) (UniProt Q04759). The assay can be described thus: Inhibition of PRKCQ at 1 uM.
Assay [9] addresses Tyrosine-protein kinase ABL2 (Homo sapiens) (UniProt P42684). Nature of the assay: Inhibition of ABL2 at 1 uM. Put shortly:
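Ambit KINOMEscan screen at a single concentration across a 250–400 kinase panel, recorded as percent inhibition. Selectivity was expressed as S(90), the fraction of kinases inhibited >90%.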

The target in assay [10] is Bone morphogenetic protein receptor type-1B (Homo sapiens) (UniProt O00238). The assay can be described thus: Inhibition of BMPR1B at 1 uM.
The target of assay [11] is Death-associated protein kinase 1 (Homo sapiens) (UniProt P53355). The assay can be described thus: Inhibition of DAPK1 at 1 uM. The essentials:
(§3)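 Single-concentration screen using Ambit Bioscience KINOMEscan technology across a panel of 250–400 kinases. Per-kinase inhibition from this screen was summarized as S(90), the fraction of kinases inhibited by more than 90%.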

Assay [12] concerns the target T2, Discoidin domain-containing receptor 2 (Homo sapiens) (UniProt Q16832).
T2 sequence (whole entry): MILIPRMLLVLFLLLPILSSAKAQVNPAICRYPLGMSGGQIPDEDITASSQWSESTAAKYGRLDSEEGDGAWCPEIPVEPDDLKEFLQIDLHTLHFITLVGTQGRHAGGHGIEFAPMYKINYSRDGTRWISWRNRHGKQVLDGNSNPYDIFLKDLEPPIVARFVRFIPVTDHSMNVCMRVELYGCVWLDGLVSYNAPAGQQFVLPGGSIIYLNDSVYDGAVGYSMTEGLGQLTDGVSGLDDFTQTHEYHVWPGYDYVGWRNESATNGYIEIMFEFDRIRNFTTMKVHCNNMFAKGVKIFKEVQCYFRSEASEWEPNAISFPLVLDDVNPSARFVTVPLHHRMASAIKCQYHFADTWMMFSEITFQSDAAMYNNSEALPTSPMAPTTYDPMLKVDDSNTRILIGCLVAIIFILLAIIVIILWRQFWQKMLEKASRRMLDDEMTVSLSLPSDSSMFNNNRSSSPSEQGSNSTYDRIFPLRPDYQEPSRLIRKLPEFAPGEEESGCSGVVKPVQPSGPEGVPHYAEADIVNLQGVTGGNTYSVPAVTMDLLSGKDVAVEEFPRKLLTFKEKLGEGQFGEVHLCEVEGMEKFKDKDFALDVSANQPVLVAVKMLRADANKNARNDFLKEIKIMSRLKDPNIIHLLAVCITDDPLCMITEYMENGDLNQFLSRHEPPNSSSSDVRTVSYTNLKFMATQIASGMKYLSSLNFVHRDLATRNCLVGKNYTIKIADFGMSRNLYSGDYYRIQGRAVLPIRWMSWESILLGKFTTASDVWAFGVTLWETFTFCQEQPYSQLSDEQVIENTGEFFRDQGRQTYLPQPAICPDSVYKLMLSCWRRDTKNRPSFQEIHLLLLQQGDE
Nature of the assay: Inhibition of DDR2 at 1 uM.

In assay [13] the target is Serine/threonine-protein kinase MRCK gamma (Homo sapiens) (UniProt Q6DT37). Nature of the assay: Inhibition of DMPK2 at 1 uM. Put shortly: as §3
The target in assay [14] is Mitogen-activated protein kinase 7 (Homo sapiens) (UniProt Q13164). Nature of the assay: Inhibition of ERK5 at 1 uM.
Assay [15] deals with Receptor-type tyrosine-protein kinase FLT3 (Homo sapiens) (UniProt P36888). The assay can be described thus: Inhibition of FLT3 at 1 uM. Put shortly: as §1
Sequence of Receptor-type tyrosine-protein kinase FLT3 (Homo sapiens) (P36888 whole entry): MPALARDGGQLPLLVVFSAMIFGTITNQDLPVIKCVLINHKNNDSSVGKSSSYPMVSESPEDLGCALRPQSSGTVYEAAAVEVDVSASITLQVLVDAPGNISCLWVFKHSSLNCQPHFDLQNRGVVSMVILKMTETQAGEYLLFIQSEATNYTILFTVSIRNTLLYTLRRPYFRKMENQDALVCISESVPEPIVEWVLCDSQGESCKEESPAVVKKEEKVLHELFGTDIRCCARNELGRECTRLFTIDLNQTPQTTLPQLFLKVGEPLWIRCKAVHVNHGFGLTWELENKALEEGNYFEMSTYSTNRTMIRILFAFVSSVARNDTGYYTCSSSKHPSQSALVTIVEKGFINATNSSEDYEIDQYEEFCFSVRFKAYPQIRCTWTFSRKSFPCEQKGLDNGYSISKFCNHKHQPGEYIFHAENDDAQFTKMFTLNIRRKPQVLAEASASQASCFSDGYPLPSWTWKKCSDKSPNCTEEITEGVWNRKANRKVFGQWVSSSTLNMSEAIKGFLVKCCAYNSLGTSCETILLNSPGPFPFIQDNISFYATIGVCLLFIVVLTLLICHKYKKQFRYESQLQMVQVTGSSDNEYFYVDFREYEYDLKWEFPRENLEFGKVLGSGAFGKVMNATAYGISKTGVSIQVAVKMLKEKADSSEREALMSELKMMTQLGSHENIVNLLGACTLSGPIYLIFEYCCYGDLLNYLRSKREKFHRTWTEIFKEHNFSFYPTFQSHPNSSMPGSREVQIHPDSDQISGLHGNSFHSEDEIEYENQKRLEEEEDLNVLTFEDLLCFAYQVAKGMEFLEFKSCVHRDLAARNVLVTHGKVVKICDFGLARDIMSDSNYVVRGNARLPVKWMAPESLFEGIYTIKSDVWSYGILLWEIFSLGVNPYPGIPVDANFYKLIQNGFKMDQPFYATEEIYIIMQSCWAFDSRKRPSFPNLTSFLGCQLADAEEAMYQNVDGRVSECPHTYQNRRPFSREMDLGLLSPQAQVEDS

The inhibition is the relative decrease from the control value, in per cent. A lower inhibition goes with a weak effect.

Sequence of Serine/threonine-protein kinase MARK2 (Homo sapiens) (Q7KZI7 whole entry): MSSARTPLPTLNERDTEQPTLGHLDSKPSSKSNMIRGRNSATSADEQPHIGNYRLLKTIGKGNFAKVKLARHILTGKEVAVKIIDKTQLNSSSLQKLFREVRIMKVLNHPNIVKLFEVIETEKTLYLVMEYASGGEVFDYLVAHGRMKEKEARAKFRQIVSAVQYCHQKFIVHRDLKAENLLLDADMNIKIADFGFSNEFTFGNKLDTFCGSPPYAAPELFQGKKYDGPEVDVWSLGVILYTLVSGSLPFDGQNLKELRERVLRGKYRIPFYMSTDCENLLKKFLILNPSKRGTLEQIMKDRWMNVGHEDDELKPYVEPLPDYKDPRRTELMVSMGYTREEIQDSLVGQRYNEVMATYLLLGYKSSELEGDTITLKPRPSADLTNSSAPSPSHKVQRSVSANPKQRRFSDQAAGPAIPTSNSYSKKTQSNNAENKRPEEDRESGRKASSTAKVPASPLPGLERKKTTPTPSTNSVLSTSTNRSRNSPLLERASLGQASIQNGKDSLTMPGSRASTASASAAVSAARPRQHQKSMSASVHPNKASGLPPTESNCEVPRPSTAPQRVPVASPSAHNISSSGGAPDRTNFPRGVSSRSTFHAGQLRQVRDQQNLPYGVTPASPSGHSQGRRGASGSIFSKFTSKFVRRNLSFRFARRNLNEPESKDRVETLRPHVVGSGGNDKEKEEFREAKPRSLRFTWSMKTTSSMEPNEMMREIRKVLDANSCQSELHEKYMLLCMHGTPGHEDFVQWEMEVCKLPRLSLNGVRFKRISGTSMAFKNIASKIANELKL
Sequence of Mitogen-activated protein kinase 9 (Homo sapiens) (P45984 whole entry, looked up): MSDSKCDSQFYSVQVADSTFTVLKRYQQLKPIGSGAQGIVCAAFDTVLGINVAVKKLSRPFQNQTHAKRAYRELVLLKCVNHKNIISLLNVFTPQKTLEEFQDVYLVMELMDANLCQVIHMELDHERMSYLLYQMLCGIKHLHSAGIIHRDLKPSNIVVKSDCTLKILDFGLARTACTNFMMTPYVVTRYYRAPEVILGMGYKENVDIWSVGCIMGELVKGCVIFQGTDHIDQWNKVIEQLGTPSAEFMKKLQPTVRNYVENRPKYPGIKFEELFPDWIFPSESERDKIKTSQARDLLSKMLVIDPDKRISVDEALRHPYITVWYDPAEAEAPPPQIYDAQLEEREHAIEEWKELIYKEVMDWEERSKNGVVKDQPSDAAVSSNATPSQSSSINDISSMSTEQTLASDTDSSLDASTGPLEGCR
Sequence of Death-associated protein kinase 1 (Homo sapiens) (P53355 whole entry, looked up): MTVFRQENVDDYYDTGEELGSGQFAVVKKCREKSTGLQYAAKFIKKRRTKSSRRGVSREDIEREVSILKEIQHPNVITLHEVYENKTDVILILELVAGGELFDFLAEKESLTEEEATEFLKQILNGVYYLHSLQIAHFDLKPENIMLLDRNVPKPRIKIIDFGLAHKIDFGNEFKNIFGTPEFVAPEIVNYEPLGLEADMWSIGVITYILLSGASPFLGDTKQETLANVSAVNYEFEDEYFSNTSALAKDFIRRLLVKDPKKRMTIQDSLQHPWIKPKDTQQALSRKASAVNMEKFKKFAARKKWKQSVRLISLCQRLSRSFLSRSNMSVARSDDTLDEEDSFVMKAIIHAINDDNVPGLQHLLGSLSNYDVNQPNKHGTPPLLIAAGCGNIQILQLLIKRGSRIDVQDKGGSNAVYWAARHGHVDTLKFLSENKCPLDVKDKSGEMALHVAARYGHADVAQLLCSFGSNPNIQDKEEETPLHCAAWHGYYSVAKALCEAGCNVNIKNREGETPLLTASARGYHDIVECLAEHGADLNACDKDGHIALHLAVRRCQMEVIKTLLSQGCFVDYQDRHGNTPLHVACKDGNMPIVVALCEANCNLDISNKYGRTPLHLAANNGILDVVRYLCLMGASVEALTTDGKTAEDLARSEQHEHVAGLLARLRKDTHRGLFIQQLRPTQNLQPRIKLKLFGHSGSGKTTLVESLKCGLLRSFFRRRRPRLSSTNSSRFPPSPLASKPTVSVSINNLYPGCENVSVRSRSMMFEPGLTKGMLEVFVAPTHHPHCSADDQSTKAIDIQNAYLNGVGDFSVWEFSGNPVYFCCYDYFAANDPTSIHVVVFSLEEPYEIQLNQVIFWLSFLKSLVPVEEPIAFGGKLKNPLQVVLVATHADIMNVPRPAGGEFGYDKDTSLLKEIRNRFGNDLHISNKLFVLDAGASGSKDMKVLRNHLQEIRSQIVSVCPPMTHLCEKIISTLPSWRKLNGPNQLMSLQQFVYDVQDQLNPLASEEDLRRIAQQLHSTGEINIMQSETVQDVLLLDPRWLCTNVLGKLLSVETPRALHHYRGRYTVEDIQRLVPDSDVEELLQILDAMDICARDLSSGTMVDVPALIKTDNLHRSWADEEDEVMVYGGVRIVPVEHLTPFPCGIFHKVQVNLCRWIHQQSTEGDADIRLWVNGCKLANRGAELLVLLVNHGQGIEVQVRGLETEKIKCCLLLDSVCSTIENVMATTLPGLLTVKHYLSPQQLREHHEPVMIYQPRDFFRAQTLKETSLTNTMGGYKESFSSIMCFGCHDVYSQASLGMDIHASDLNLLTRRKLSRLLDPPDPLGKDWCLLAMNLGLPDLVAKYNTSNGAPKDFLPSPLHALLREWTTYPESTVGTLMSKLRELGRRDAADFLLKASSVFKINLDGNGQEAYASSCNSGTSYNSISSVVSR
Sequence of Tyrosine-protein kinase ABL2 (Homo sapiens) (P42684 whole entry): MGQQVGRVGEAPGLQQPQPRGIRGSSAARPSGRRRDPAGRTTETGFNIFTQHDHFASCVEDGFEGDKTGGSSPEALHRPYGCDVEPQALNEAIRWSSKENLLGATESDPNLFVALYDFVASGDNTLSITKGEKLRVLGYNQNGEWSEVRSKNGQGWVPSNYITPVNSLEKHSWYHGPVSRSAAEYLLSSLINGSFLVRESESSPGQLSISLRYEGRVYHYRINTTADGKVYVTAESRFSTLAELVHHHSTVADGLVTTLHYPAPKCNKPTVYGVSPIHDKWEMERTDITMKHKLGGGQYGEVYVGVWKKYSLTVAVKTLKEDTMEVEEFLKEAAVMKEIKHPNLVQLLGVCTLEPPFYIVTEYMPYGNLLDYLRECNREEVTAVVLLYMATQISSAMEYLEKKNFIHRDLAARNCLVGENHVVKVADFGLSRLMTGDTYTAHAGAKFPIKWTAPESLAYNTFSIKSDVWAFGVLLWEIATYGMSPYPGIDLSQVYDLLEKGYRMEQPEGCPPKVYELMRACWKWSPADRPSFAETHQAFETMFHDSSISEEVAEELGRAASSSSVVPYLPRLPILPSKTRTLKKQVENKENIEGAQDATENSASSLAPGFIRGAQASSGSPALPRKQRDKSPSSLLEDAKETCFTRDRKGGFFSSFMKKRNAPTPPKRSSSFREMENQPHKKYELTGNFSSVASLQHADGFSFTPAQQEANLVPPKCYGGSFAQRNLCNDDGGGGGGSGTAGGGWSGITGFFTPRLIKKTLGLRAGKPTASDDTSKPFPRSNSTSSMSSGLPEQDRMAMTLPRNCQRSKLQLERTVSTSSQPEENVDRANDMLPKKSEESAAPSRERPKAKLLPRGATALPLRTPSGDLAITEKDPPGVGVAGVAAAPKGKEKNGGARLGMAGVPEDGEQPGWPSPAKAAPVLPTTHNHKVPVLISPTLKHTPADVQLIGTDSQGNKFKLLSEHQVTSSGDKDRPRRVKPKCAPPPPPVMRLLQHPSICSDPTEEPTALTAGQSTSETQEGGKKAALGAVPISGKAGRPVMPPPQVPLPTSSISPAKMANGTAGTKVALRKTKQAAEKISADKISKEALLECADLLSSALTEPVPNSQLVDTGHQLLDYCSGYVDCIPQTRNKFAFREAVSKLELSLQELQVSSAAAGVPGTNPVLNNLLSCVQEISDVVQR

As to `FC(F)(F)c1ccc(Cl)cc1CN1CCNc2ncc(-c3ccnc(N4CCNCC4)c3)cc21`, the inhibition in assay [1], in assay [2], in [3], in assay [4], in [5] and in [6] was less than 50% in each case. Further, the inhibition in assay [7], in assay [8], in assay [9], in assay [10], in assay [11] and in assay [12] was less than 50% in each case. For the same compound, the values for the inhibition in assay [13], in [14] and in assay [15] were less than 50%, less than 50% and 95%, respectively.

Turning to `CN1CCN(c2ccc(-c3cnc4c(c3)N(Cc3cc(F)ccc3F)CCN4)cn2)CC1`, the inhibition in assay [1], in [2], in assay [3], in [4], in assay [5] and in [6] was less than 50% in each case. The inhibition in assay [7], in [8], in assay [9], in [10], in assay [11] and in [12] was less than 50% in each case. For the same compound, the inhibition in [13] is less than 50%; in assay [14], less than 50%; in assay [15] it was 64%.

`CN1CCN(c2ccc(-c3cnc4c(c3)N(Cc3cc(Cl)ccc3Cl)CCN4)cn2)CC1`: the inhibition in assay [1], in assay [2], in [3], in [4], in [5] and in assay [6] was less than 50% in each case. Also, the inhibition in [7], in assay [8], in assay [9], in assay [10], in assay [11] and in [12] was less than 50% each time. The results for the inhibition in assay [13], in assay [14] and in [15] were less than 50%, less than 50% and 90%, respectively.

For the compound `O=C(O)c1ccc(-c2cnc3c(c2)N(Cc2cc(Cl)ccc2C(F)(F)F)CCN3)cc1`, the inhibition in [1] was less than 50%; in assay [2], 85%; in assay [3], less than 50%; in [4] it was less than 50%; in [6], less than 50%; in [7], less than 50%. Further, the inhibition in [9], in assay [11], in assay [13] and in assay [15] was less than 50% each time.

As to `CN1CCN(c2ccc(-c3cnc4c(c3)N(Cc3cc(Cl)ccc3C(F)(F)F)CCN4)cn2)CC1`, the inhibition in [1], in assay [2], in assay [3], in assay [4], in assay [5] and in assay [6] was less than 50% in each case. The inhibition in assay [7], in assay [8], in assay [9], in assay [10], in assay [11] and in assay [12] was less than 50% throughout. For the same compound, the inhibition was less than 50% in assay [13], less than 50% in assay [14] and 88% in assay [15].

For `COC1CCN(C(=O)c2ccc(-c3cnc4c(c3)N(Cc3cc(Cl)ccc3C(F)(F)F)CCN4)cc2)CC1`, the inhibition in assay [1], in assay [2], in assay [3], in [4], in assay [6] and in assay [7] was less than 50% throughout. The inhibition in assay [9] is less than 50%; in [11] it was less than 50%; in assay [12] it was less than 50%; in assay [13], less than 50%; in assay [15], 80.7%.

In the case of `O=C(c1ccc(-c2cnc3c(c2)N(Cc2cc(Cl)ccc2C(F)(F)F)CCN3)cc1)N1CCC(N2CCCC2)CC1`, the inhibition in [1] was less than 50%; in assay [2] it was 72.3%; in [3], less than 50%; in assay [4], less than 50%; in assay [6], less than 50%; in assay [7], less than 50%. The inhibition was 75.9% in assay [9]; less than 50% in [11]; less than 50% in assay [12]; less than 50% in [13]; 99.3% in assay [15].

For `CN1CCN(c2ccc(-c3cnc4c(c3)N(Cc3c(F)ccc(F)c3Cl)CCN4)cn2)CC1`, the inhibition in assay [1], in assay [2], in assay [3], in assay [4], in assay [5] and in [6] was less than 50% each time. For the same compound, the inhibition was less than 50% in [7]; less than 50% in [8]; 83% in assay [9]; less than 50% in assay [10]; less than 50% in [11]; less than 50% in assay [12]. Moreover, the inhibition in assay [13], in assay [14] and in [15] was less than 50% throughout.

Consider `O=C(c1ccc(-c2cnc3c(c2)N(Cc2cc(Cl)ccc2C(F)(F)F)CCN3)cc1)N1CCCCC1`, for which the inhibition in assay [1], in assay [2], in assay [3], in assay [4], in [6] and in assay [7] was less than 50% each time. The inhibition in [9], in assay [11], in [13] and in [15] was less than 50% each time.

As for `CC(=O)N1CCN(c2cc(-c3cnc4c(c3)N(Cc3cc(Cl)ccc3C(F)(F)F)CCN4)ccn2)CC1`, the inhibition in assay [1] was less than 50%; in assay [2] it was 66%; in assay [3] it was less than 50%; in assay [4], less than 50%; in [5] it was less than 50%; in assay [6], less than 50%. Further, the inhibition in assay [7], in assay [8], in assay [9], in assay [10], in assay [11] and in assay [12] was less than 50% each time. Besides, the inhibition is less than 50% in assay [13], less than 50% in assay [14] and 83% in [15].

Values taken from ChEMBL document CHEMBL1165965, “Synthesis and structure-activity relationships of 1,2,3,4-tetrahydropyrido[2,3-b]pyrazines as potent and selective inhibitors of the anaplastic lymphoma kinase” (Bioorg Med Chem, 2010).
